Experimental findings from ChEMBL document CHEMBL5247671, “Design and Synthesis of Pyrazole-Based Macrocyclic Kinase Inhibitors Targeting BMPR2” (ACS Med Chem Lett, 2023) are described below.

For test [1], the target named is Cyclin-dependent kinase 2 (Homo sapiens) (UniProt P24941). Kind of test: Binding affinity to recombinant CDK2 (unknown origin) assessed as change in melting temperature at 10 uM by DSF assay. In a few lines:
(§1)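 Differential scanning fluorimetry on an in-house panel of 90 recombinant kinases. Stabilization is read as the shift in melting temperature (ΔTm) relative to ligand-free protein. Staurosporine served as the positive control, and binding was also compared against its ΔTm.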

For test [2], the target named is Glycogen synthase kinase-3 alpha (Homo sapiens, UniProt P49840). Kind of test: Inhibition of GSK3A (unknown origin) assessed as residual activity at 1 uM by Kinomescan assay relative to staurosporine.
Chain of Glycogen synthase kinase-3 alpha (P49840 2-483 limits assumed): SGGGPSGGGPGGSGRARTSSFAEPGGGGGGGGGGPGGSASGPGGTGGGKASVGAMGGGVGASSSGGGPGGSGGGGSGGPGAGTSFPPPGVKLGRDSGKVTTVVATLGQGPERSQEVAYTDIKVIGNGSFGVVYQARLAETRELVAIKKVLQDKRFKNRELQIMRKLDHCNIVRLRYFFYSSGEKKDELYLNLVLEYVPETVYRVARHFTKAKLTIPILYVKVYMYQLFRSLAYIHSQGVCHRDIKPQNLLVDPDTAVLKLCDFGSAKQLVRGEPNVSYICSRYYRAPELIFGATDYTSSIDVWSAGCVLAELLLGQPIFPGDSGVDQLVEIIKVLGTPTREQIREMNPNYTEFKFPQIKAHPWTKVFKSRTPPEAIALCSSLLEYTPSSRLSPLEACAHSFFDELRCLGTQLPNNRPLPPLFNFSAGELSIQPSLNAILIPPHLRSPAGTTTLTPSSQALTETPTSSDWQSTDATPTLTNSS
Test [3] deals with MAP/microtubule affinity-regulating kinase 3 (Homo sapiens) (UniProt P27448). Kind of test: Binding affinity to recombinant MARK3 (unknown origin) assessed as change in melting temperature at 10 uM by DSF assay. In a few lines: as §1
Chain of MAP/microtubule affinity-regulating kinase 3 (Homo sapiens) (P27448 whole entry, looked up): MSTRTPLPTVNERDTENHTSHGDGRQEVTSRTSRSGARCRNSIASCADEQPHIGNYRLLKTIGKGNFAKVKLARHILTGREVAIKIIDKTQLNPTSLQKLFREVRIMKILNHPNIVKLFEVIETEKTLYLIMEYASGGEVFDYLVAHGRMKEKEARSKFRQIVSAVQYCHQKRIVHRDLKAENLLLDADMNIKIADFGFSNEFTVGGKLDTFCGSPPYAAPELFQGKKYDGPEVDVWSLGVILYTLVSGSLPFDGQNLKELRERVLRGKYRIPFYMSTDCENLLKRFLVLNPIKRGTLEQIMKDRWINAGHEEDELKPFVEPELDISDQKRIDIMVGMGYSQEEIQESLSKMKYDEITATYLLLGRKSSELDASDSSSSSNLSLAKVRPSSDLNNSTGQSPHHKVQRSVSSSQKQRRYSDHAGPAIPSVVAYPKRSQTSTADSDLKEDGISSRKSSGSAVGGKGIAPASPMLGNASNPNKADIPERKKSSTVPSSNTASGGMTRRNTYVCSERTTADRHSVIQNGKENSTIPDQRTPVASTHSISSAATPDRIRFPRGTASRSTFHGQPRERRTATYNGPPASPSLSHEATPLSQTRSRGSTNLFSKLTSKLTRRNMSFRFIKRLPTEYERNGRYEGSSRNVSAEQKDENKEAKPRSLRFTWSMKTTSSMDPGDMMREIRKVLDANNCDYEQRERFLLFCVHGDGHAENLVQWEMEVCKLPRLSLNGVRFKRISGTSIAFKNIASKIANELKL
On the technique in general: In DSF a fluorescence change marks the thermal transition of the protein.

Test [4] concerns the target T1, Bone morphogenetic protein receptor type-2 (Homo sapiens) (UniProt Q13873).
T1 sequence (whole entry): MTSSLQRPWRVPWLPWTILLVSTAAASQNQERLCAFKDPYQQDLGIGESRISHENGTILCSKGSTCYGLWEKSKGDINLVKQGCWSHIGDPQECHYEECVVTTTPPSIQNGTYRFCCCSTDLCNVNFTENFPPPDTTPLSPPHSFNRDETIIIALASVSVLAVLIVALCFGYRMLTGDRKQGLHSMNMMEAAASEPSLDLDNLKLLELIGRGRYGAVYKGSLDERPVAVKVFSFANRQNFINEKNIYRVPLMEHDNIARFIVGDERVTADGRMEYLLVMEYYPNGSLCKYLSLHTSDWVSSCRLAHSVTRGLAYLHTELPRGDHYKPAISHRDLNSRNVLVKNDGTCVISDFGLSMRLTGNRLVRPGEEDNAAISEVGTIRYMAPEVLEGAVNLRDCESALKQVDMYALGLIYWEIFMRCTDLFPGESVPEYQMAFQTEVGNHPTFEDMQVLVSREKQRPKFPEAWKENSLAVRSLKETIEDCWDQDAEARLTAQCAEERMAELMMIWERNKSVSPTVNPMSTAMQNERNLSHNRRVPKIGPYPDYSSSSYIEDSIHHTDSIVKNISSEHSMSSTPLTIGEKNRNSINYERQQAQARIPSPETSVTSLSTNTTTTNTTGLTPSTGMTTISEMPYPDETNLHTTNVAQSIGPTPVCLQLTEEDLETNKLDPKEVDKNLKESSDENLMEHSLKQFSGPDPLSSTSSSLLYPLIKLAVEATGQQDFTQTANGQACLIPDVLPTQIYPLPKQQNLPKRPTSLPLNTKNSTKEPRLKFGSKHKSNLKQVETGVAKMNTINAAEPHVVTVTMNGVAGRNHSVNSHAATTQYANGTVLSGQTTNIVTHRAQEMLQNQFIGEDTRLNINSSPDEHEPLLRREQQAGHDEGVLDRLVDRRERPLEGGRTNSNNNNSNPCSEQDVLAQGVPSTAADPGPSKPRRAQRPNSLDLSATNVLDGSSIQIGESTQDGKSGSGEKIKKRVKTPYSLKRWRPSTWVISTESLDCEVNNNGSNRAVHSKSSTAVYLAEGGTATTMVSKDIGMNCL
Kind of test: Inhibition of BMPR2 (unknown origin) assessed as residual activity at 1 uM by Kinomescan assay relative to staurosporine.

Test [5] concerns the target MAP/microtubule affinity-regulating kinase 3 (Homo sapiens) (UniProt P27448). Briefly: Inhibition of recombinant MARK3 (unknown origin) at 10 uM by DSF assay relative to staurosporine. In a few lines: as §1
Test [6] deals with T2, Tyrosine-protein kinase Mer (Homo sapiens) (UniProt Q12866).
T2 sequence (whole entry): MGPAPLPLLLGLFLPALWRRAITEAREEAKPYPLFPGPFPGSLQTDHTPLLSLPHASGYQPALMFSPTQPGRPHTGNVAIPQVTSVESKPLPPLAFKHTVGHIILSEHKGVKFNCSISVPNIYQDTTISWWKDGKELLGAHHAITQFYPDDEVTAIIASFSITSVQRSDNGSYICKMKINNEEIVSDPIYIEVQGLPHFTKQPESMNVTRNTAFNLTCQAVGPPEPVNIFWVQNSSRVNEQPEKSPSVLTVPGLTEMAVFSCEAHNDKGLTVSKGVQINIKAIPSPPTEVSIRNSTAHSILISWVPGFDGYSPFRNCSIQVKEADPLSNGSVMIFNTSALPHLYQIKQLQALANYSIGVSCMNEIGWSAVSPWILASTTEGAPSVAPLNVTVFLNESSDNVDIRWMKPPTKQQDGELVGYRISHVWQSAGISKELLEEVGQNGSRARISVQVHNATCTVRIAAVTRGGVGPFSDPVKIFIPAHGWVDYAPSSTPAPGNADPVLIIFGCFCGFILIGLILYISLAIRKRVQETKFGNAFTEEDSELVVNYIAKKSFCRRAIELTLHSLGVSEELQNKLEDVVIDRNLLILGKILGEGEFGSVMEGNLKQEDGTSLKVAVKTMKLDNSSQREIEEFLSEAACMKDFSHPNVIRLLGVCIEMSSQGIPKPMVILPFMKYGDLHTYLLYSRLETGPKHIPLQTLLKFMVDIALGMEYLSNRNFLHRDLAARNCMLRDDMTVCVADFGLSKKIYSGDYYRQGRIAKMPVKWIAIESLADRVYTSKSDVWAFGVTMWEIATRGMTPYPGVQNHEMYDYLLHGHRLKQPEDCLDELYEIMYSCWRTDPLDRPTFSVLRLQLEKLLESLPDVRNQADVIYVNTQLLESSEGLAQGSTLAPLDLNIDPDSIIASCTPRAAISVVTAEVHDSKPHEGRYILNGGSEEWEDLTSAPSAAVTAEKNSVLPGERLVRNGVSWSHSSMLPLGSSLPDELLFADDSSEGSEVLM
Kind of test: Binding affinity to recombinant MERTK (unknown origin) assessed as change in melting temperature at 10 uM by DSF assay. An outline of the steps: as §1

Test [7] deals with BMP-2-inducible protein kinase (Homo sapiens) (UniProt Q9NSY1). Kind of test: Binding affinity to recombinant BMP2K (unknown origin) assessed as change in melting temperature at 10 uM by DSF assay. An outline of the steps: as §1
Chain of BMP-2-inducible protein kinase (Homo sapiens) (Q9NSY1 whole entry, looked up): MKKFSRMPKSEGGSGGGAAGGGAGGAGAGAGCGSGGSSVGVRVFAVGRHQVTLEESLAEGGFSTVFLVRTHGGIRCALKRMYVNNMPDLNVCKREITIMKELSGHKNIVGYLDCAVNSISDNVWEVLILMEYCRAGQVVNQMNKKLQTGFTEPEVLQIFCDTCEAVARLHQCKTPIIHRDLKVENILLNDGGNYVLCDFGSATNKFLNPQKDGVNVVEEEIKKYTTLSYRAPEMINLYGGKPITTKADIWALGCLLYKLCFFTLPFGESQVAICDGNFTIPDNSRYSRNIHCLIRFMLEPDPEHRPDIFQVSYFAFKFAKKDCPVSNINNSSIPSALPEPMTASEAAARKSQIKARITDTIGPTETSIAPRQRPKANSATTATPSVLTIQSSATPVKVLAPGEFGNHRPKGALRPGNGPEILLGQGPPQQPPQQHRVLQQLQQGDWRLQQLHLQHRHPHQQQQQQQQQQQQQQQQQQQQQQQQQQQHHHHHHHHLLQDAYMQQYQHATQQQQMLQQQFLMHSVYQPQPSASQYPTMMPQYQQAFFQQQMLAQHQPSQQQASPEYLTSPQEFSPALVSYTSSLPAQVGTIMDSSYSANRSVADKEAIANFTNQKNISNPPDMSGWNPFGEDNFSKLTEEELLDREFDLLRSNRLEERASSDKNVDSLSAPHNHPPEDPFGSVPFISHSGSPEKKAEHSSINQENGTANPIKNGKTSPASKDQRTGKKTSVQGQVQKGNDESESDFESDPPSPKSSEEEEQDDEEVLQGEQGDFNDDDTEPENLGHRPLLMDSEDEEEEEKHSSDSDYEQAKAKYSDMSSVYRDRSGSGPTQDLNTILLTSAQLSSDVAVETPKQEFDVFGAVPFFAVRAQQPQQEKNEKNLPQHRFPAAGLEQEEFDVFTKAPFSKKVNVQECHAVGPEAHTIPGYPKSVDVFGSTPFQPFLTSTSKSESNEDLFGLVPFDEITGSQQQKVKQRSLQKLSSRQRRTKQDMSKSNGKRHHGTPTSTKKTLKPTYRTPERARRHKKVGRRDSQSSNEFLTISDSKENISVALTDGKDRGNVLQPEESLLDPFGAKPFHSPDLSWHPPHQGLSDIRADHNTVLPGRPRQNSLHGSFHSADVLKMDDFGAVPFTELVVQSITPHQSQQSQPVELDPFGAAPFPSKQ
For test [8], the target named is Serine/threonine-protein kinase 24 (Homo sapiens) (UniProt Q9Y6E0). Kind of test: Binding affinity to recombinant MST3 (unknown origin) assessed as change in melting temperature at 10 uM by DSF assay. In a few lines:
as §1

Several values for one entry are separate records, joined by “and”; a condition that tells them apart may be missing. Equal entries are not always repeated.

Chain of Serine/threonine-protein kinase 24 (Homo sapiens) (Q9Y6E0 whole entry, looked up): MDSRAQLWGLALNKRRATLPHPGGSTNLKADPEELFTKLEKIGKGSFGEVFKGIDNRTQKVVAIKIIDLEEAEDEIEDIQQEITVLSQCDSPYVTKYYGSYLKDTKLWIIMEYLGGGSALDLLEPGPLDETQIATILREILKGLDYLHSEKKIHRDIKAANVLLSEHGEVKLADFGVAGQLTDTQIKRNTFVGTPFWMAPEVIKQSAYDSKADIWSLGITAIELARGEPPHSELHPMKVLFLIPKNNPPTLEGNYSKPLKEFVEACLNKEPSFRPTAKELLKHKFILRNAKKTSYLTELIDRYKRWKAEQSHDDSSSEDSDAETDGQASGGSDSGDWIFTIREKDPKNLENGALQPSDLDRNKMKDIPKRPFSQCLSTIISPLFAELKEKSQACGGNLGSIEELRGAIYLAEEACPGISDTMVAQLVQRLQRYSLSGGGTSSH

With `O=C1NCCc2ccc(cc2)Nc2nccc(n2)Nc2cc1[nH]n2`, the ΔTm (in general, the change in melting temperature against a reference sample) in test [1] was 3.3 °C; in test [3], 3.9 °C; in test [6], 3.2 °C; in test [7], 5.8 °C and 5.3 °C; in test [8] it was 3.2 °C. In addition, the Activity in test [2] turned out to be 16%; in test [4], 8.3%. In test [5], the inhibition – broadly, how much of the control response was suppressed – worked out at 22%.
